Measurements: ChEMBL document CHEMBL4270642, “Boronic ester-linked macrocyclic lipopeptides as serine protease inhibitors targeting Escherichia coli type I signal peptidase” (Eur J Med Chem, 2018)
pIC50: −log10 of the molar value. Values after ≈ are worked out from the molar mass of the structure shown.

Columns and labels:
[1] = target: Signal peptidase I (Escherichia coli K-12) (UniProt P00803); test: Inhibition of Escherichia coli type 1 signal peptidase lepB assessed as residual activity at 1.25 uM preincubated for 10 mins followed by Dabcyl-VGGTATAYGAFSRPGLE-(EDANS)-OH substrate addition measured after 2 hrs by FRET based assay (reference value: 100%)
Sequence of Signal peptidase I (Escherichia coli K-12) (P00803 whole entry): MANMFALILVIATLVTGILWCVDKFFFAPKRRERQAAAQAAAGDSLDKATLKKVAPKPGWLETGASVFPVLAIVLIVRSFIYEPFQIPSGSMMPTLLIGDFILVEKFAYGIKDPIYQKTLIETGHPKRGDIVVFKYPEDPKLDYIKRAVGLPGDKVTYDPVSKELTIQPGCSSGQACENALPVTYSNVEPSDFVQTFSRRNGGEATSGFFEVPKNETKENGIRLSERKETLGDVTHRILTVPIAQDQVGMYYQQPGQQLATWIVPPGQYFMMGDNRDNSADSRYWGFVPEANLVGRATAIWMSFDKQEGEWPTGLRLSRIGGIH
Outline: (§1)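 EcLepB (about 50 nM estimated) preincubated 10 min with compound. Reaction started with Dabcyl/EDANS FRET peptide at 8 µM final (Km 20 µM). Fluorescence followed continuously at 535 nm, 22 °C, for 2 h. Cleavage rates plotted against inhibitor concentration; IC50 from non-linear regression of sigmoidal dose-response curves.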

[2] = target: Signal peptidase I (Escherichia coli K-12) (UniProt P00803); test: Inhibition of Escherichia coli type 1 signal peptidase lepB assessed as residual activity at 5 uM preincubated for 10 mins followed by Dabcyl-VGGTATAYGAFSRPGLE-(EDANS)-OH substrate addition measured after 2 hrs by FRET based assay (reference value: 100%); outline: as §1
[3] = target: Signal peptidase I (Escherichia coli K-12) (UniProt P00803); test: Inhibition of Escherichia coli type 1 signal peptidase lepB assessed as residual activity at 0.0781 uM preincubated for 10 mins followed by Dabcyl-VGGTATAYGAFSRPGLE-(EDANS)-OH substrate addition measured after 2 hrs by FRET based assay (reference value: 100%); outline: as §1
[4] = test system: Escherichia coli; test: Antibacterial activity against Escherichia coli ATCC 25922 after 16 to 20 hrs by broth microdilution method; type: functional
Outline: (§2)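 Broth microdilution in cation-adjusted Mueller-Hinton II per EUCAST/CLSI; two-fold compound series 64 down to 0.25 µg/mL final. Inoculum from fresh colonies (non-selective agar, 18-24 h, 35 ± 2 °C), adjusted to 0.5 McFarland, diluted to about 5 × 10^5 CFU/mL final. Static incubation 16-20 h at 35 ± 2 °C; MIC read visually as complete growth inhibition against medium-only wells.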

[5] = target: Signal peptidase I (Escherichia coli K-12) (UniProt P00803); test: Inhibition of Escherichia coli type 1 signal peptidase lepB assessed as residual activity at 0.0024 uM preincubated for 10 mins followed by Dabcyl-VGGTATAYGAFSRPGLE-(EDANS)-OH substrate addition measured after 2 hrs by FRET based assay (reference value: 100%); outline: as §1
[6] = test system: HepG2; test: Cytotoxicity against human HepG2 cells after 72 hrs by FMSA; type: cell-based; settings: HepG2, 72 h
Outline: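 HepG2 (ATCC) grown in EMEM with 10% FBS, pen/strep, 2 mM L-glutamine, used up to 20 passages. Seeded at 1000 cells/well, cultured overnight, then dosed acoustically from DMSO stocks. Eight two-fold dilutions in duplicate from top 64 or 32 µM; 72 h at 37 °C, 5% CO2. Fluorescein diacetate hydrolysis read at ex 485/em 530 nm; IC50 by non-linear regression.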

[7] = target: Signal peptidase I (Escherichia coli K-12) (UniProt P00803); test: Inhibition of Escherichia coli type 1 signal peptidase lepB assessed as residual activity at 0.0006 uM preincubated for 10 mins followed by Dabcyl-VGGTATAYGAFSRPGLE-(EDANS)-OH substrate addition measured after 2 hrs by FRET based assay (reference value: 100%); outline: as §1
[8] = target: Signal peptidase I (Escherichia coli K-12) (UniProt P00803); test: Inhibition of Escherichia coli type 1 signal peptidase lepB assessed as residual activity at 0.625 uM preincubated for 10 mins followed by Dabcyl-VGGTATAYGAFSRPGLE-(EDANS)-OH substrate addition measured after 2 hrs by FRET based assay (reference value: 100%); outline: as §1
[9] = test system: Pseudomonas aeruginosa; test: Antibacterial activity against Pseudomonas aeruginosa PAO1 after 16 to 20 hrs by broth microdilution method; type: functional; outline: as §2
[10] = target: Signal peptidase I (Escherichia coli K-12) (UniProt P00803); test: Inhibition of Escherichia coli type 1 signal peptidase lepB assessed as residual activity at 0.0098 uM preincubated for 10 mins followed by Dabcyl-VGGTATAYGAFSRPGLE-(EDANS)-OH substrate addition measured after 2 hrs by FRET based assay (reference value: 100%); outline: as §1
[11] = Hemolytic activity in human RBC at 100 uM after 45 mins by spectrophotometric method relative to control; type: ADME, cell-based, Erythrocyte; settings: red blood cells (erythrocytes), read-out: Activity
Outline: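 Heparinized human blood; red cells washed three times in Tyrode buffer pH 7.4. Compound at 100 µM final with 1% DMSO and 50% RBC, shaken (250 rpm) 45 min at 37 °C. Cells pelleted (1000 × g, 10 min); supernatant haemoglobin at 540 nm. Percent lysis relative to buffer-only and 2% Triton X-100 controls.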

[12] = target: Signal peptidase I (Escherichia coli K-12) (UniProt P00803); test: Inhibition of Escherichia coli type 1 signal peptidase lepB assessed as residual activity at 0.3125 uM preincubated for 10 mins followed by Dabcyl-VGGTATAYGAFSRPGLE-(EDANS)-OH substrate addition measured after 2 hrs by FRET based assay (reference value: 100%); outline: as §1
[13] = target: Signal peptidase I (Escherichia coli K-12, UniProt P00803); test: Inhibition of Escherichia coli type 1 signal peptidase lepB preincubated for 10 mins followed by Dabcyl-VGGTATAYGAFSRPGLE-(EDANS)-OH substrate addition measured after 2 hrs by FRET based assay; outline: as §1
Sequence of Signal peptidase I (P00803 whole entry): as above

[14] = target: Signal peptidase I (Escherichia coli K-12) (UniProt P00803); test: Inhibition of Escherichia coli type 1 signal peptidase lepB assessed as residual activity at 0.0012 uM preincubated for 10 mins followed by Dabcyl-VGGTATAYGAFSRPGLE-(EDANS)-OH substrate addition measured after 2 hrs by FRET based assay (reference value: 100%); outline: as §1
[15] = target: Signal peptidase I (Escherichia coli K-12) (UniProt P00803); test: Inhibition of Escherichia coli type 1 signal peptidase lepB assessed as residual activity at 0.0049 uM preincubated for 10 mins followed by Dabcyl-VGGTATAYGAFSRPGLE-(EDANS)-OH substrate addition measured after 2 hrs by FRET based assay (reference value: 100%); outline: as §1
[16] = target: Signal peptidase I (Escherichia coli K-12) (UniProt P00803); test: Inhibition of Escherichia coli type 1 signal peptidase lepB assessed as residual activity at 0.0195 uM preincubated for 10 mins followed by Dabcyl-VGGTATAYGAFSRPGLE-(EDANS)-OH substrate addition measured after 2 hrs by FRET based assay (reference value: 100%); outline: as §1
[17] = target: Signal peptidase I (Escherichia coli K-12) (UniProt P00803); test: Inhibition of Escherichia coli type 1 signal peptidase lepB assessed as residual activity at 0.0391 uM preincubated for 10 mins followed by Dabcyl-VGGTATAYGAFSRPGLE-(EDANS)-OH substrate addition measured after 2 hrs by FRET based assay (reference value: 100%); outline: as §1
[18] = target: Signal peptidase I (Escherichia coli K-12) (UniProt P00803); test: Inhibition of Escherichia coli type 1 signal peptidase lepB assessed as residual activity at 10 uM preincubated for 10 mins followed by Dabcyl-VGGTATAYGAFSRPGLE-(EDANS)-OH substrate addition measured after 2 hrs by FRET based assay (reference value: 100%); outline: as §1
[19] = target: Signal peptidase I (Escherichia coli K-12) (UniProt P00803); test: Inhibition of Escherichia coli type 1 signal peptidase lepB assessed as residual activity at 2.5 uM preincubated for 10 mins followed by Dabcyl-VGGTATAYGAFSRPGLE-(EDANS)-OH substrate addition measured after 2 hrs by FRET based assay (reference value: 100%); outline: as §1
[20] = test system: Escherichia coli; test: Antibacterial activity against tolC deficient Escherichia coli CH3130 after 16 to 20 hrs by broth microdilution method; type: functional; outline: as §2
[21] = target: Signal peptidase I (Escherichia coli K-12) (UniProt P00803); test: Inhibition of Escherichia coli type 1 signal peptidase lepB assessed as residual activity at 0.1563 uM preincubated for 10 mins followed by Dabcyl-VGGTATAYGAFSRPGLE-(EDANS)-OH substrate addition measured after 2 hrs by FRET based assay (reference value: 100%); outline: as §1
[22] = test system: Staphylococcus aureus; test: Antibacterial activity against Staphylococcus aureus ATCC 29213 after 16 to 20 hrs by broth microdilution method; type: functional; outline: as §2
[23] = test system: Pseudomonas aeruginosa; test: Antibacterial activity against efflux defective Pseudomonas aeruginosa PAO750 after 16 to 20 hrs by broth microdilution method; type: functional; outline: as §2
[24] = test system: Acinetobacter baumannii; test: Antibacterial activity against Acinetobacter baumannii ATCC 19606 after 16 to 20 hrs by broth microdilution method; type: functional; settings: ATCC 19606 = CIP 70.34 = JCM 6841; outline: as §2
[25] = test system: Escherichia coli; test: Antibacterial activity against Escherichia coli D22 CGSG 5163 harboring Ips mutant after 16 to 20 hrs by broth microdilution method; type: functional
Outline: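 Broth microdilution in cation-adjusted Mueller-Hinton II broth, following EUCAST and CLSI guidelines. Two-fold series at final concentrations 64 down to 0.25 µg/mL, with medium-only and growth controls. Inoculum from fresh colonies (18-24 h, 35 °C ± 2 °C) adjusted to 0.5 McFarland, final ≈5 × 10^5 CFU/mL. Plates incubated unshaken 16-20 h at 35 °C ± 2 °C. MIC read visually as complete inhibition of growth.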

[26] = test system: Klebsiella pneumoniae; test: Antibacterial activity against Klebsiella pneumoniae ATCC 13883 after 16 to 20 hrs by broth microdilution method; type: functional; outline: as §2

Row | SMILES | Activity [1] | Activity [2] | Activity [3] | MIC [4] | Activity [5] | pIC50 [6] | Activity [7] | Activity [8] | MIC [9] | Activity [10] | hemolysis at 0.75 h, 100 µM [11] | Activity [12] | pIC50 [13] | Activity [14] | Activity [15] | Activity [16] | Activity [17] | Activity [18] | Activity [19] | MIC [20] | also measured
1 | CCCCCCc1ccc(-c2ccc(C(=O)N[C@@H](CCCN)C(=O)N(C)[C@H](C(=O)N[C@@H](C)C(=O)N[C@H]3Cc4cn(nn4)CCCN4C[C@@H]5OB(O[C@@H]5C4)[C@H](C)NC3=O)[C@@H](C)O)cc2)cc1 | 23.6% | 8% | 52.1% | 64 µg/mL (≈ 71.2 µM) | 95.7% | 5.07 | 95.8% | 30.7% | > 64 µg/mL | 88.1% | 9.6% | 34.2% | 7.01 | 95.3% | 92.7% | 75.7% | 69.9% | 3.7% | 18.2% | 16 µg/mL (≈ 17.8 µM) | Activity [21]: 40%; MIC [22]: 32 µg/mL (≈ 35.6 µM); MIC [23]: 64 µg/mL (≈ 71.2 µM); MIC [24]: 64 µg/mL (≈ 71.2 µM); MIC [25]: 32 µg/mL (≈ 35.6 µM); MIC [26]: 32 µg/mL (≈ 35.6 µM)
2 | CCCCCCc1ccc(-c2ccc(C(=O)N[C@@H](CCCN)C(=O)N[C@H](C(=O)N[C@@H](C)C(=O)N[C@H]3Cc4cn(nn4)CCCN4C[C@@H]5OB(O[C@@H]5C4)[C@H](C)NC3=O)[C@@H](C)O)cc2)cc1 | 32.8% | 14.9% | 42.8% | 32 µg/mL (≈ 36.2 µM) | 86.2% | 5.40 | 89.5% | 35.3% | > 64 µg/mL | 76.7% | 17.4% | 43% | 6.98 | 85.6% | 80.9% | 68.6% | 47.9% | 5.6% | 28.1% | 8 µg/mL (≈ 9.04 µM) | Activity [21]: 47.3%; MIC [22]: 32 µg/mL (≈ 36.2 µM); MIC [23]: 64 µg/mL (≈ 72.3 µM); MIC [24]: 16 µg/mL (≈ 18.1 µM); MIC [25]: 8 µg/mL (≈ 9.04 µM); MIC [26]: 32 µg/mL (≈ 36.2 µM)
3 | CCCCCCc1ccc(-c2ccc(C(=O)N[C@@H](CCCN)C(=O)N[C@H](C(=O)N[C@@H](C)C(=O)N[C@H]3Cc4cn(nn4)CCO[C@@H]4C[C@@H]5OB(O[C@@H]5C4)[C@H](C)NC3=O)[C@@H](C)O)cc2)cc1 | 42.2% | 4% | 65.2% | 16 µg/mL (≈ 18.1 µM) | 90.6% | 5.10 | 95.3% | 27.1% | 64 µg/mL (≈ 72.2 µM) | 94.3% | 10.6% | 39.1% | 6.76 | 90.7% | 91% | 84.3% | 77.8% | -2.5% | 27.1% | 4 µg/mL (≈ 4.52 µM) | Activity [21]: 57.6%; MIC [22]: 2 µg/mL (≈ 2.26 µM); MIC [23]: 32 µg/mL (≈ 36.1 µM); MIC [24]: 8 µg/mL (≈ 9.03 µM); MIC [25]: 4 µg/mL (≈ 4.52 µM); MIC [26]: 8 µg/mL (≈ 9.03 µM)
4 | CCCCCCc1ccc(-c2ccc(C(=O)N[C@@H](CCCNC(=N)N)C(=O)N[C@H](C(=O)N[C@@H](C)C(=O)N[C@H]3Cc4cn(nn4)CCCN4C[C@@H]5OB(O[C@@H]5C4)[C@H](C)NC3=O)[C@@H](C)O)cc2)cc1 | 35.7% | 27.7% | 46.5% | 16 µg/mL (≈ 17.3 µM) | 102% | 5.62 | 108% | 36% | > 64 µg/mL | 101% | 21% | 39.1% | 7.39 | 106% | 105% | 97.2% | 76.8% | 22.9% | 32.8% | 4 µg/mL (≈ 4.32 µM) | Activity [21]: 41.7%; MIC [22]: 16 µg/mL (≈ 17.3 µM); MIC [23]: 32 µg/mL (≈ 34.5 µM); MIC [24]: 16 µg/mL (≈ 17.3 µM); MIC [25]: 8 µg/mL (≈ 8.63 µM); MIC [26]: 16 µg/mL (≈ 17.3 µM)
